Test results taken from article PMC8245906 (Acta Pharmaceutica Sinica. B, 2021).
Read-outs that look alike come from different tables or passages of the source.

How the values were obtained:
[1] = Microsomal stability in CD-1 mice liver microsomes; type: in vitro ADME; settings: for microsomal CLint at 1 μmol/L: CD-1, mouse, liver microsomes, pH 7.4
Summary of the method: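 Mouse liver microsomes (0.5 mg/mL protein, final) in 0.1 mol/L potassium phosphate, pH 7.4, 37 °C, with 1 mmol/L NADPH and 1 mmol/L MgCl₂. Started by adding test compound (1 µmol/L final). A no-NADPH control was run in parallel. Sampled at 0, 5, 15, 30 and 60 min and quenched in acidified acetonitrile. LC/MS/MS gave t1/2 and CLint. At least duplicate independent assays.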

[2] = Microsomal stability in human liver microsomes; type: in vitro ADME; settings: for microsomal CLint at 1 μmol/L: human, liver microsomes, pH 7.4
Summary of the method: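 Human liver microsomes (0.5 mg/mL protein) in 0.1 mol/L potassium phosphate, pH 7.4, 37 °C, with 1 mmol/L NADPH and 1 mmol/L MgCl₂, or without NADPH. Test compound at 1 µmol/L final. For CYP3A inhibition, cobicistat was pre-incubated 5 min before the compound. Sampled at 0–60 min and quenched with acidified acetonitrile. LC/MS/MS gave t1/2 and CLint; at least duplicate.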

SARS-CoV-2 [3] = settings: Calu-3 2B4 cells, cited from earlier work
[4] = Plasma stability in CD-1 mouse plasma; type: in vitro ADME, CD-1 mice
Summary of the method: (§1)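 Test compound (1 µmol/L final) incubated in duplicate in pooled plasma diluted to 80% in 0.1 mol/L potassium phosphate, pH 7.4, at 37 °C. Aliquots taken at 0, 1, 3, 6 and 24 h, quenched with acetonitrile containing 0.1% formic acid, and centrifuged. Supernatant analysed by LC/MS/MS to derive plasma t1/2.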

[5] = Pharmacokinetics and oral bioavailability of GS-441524 in CD-1 mice; type: in vivo
SARS-CoV-2 [6] = settings: Vero E6 cells, cited from earlier work
SARS-CoV-2 [7] = settings: read-out: EC50 against SARS-CoV-2; A549-hACE2 cells; cited from earlier work
[8] = test system: major CYP enzymes including 1A1, 1A2, 2B6, 2C8, 2C9, 2C19, 2D6, 3A4, or 3A5; settings: cited from earlier work
[9] = Plasma stability in human plasma; type: in vitro ADME; settings: 1 μmol/L, 80% plasma, 37 °C
Summary of the method: as §1

[10] = Tissue distribution of GS-441524 and GS-443902 in CD-1 mice after oral dosing; type: in vivo; settings: 20 mg/kg oral dose
CYP 2C8, 2D6 and 3A4 = settings: cited from earlier work
P-glycoprotein (P-gp) = settings: cited from earlier work
[11] = human, after iv infusion of RDV, phase I; cited from earlier work
[12] = read-out: EC50 against SARS-CoV-2
[13] = read-out: EC90 against SARS-CoV-2
[14] = male, CD-1, mouse, plasma, iv, 5 mg/kg
[15] = male, CD-1, mouse, plasma, po, 10 mg/kg

## N#C[C@@]1(c2ccc3c(N)ncnn23)O[C@H](CO)[C@@H](O)[C@H]1O [GS-441524]
[1]
  microsomal CLint at 1 μmol/L: 1.7 ± 0.4 µL/min/mg
[1]; with NADPH, 60 min
  Remaining percentage at 60 min in MLMs: over 91%
[2]
  microsomal CLint at 1 μmol/L: 1.9 ± 0.1 µL/min/mg
[2]; with NADPH, 60 min
  Remaining percentage at 60 min in HLMs: over 91%
SARS-CoV-2 [3]; [12]
  EC50: 620 nM
SARS-CoV-2 [3]; [13]
  EC90: 1340 nM
[4]; 1 μmol/L, 80% CD-1 mouse plasma, 37 °C
  Plasma stability t1/2 Mouse: >24 h
[5]; [14]
  MRT: 1.7 h
  Tmax: 0.083 h
  Vd: 4.2 L/kg
  clearance: 20 mL/min/kg
  half-life: 2.5 h
[5]; male, CD-1, mouse, plasma, iv, 5 mg/kg, AUC0‒t, iv 5 mg/kg, CD-1 mice
  AUC: 14.8 µM·h
[5]; male, CD-1, mouse, plasma, iv, 5 mg/kg, AUC0‒∞, iv 5 mg/kg, CD-1 mice
  AUC: 14.8 µM·h
[5]; male, CD-1, mouse, plasma, iv, 5 mg/kg, Cmax, iv 5 mg/kg, CD-1 mice
  Cmax: 11.6 µM
[5]; [15]
  MRT: 4.2 h
  Tmax: 1 h
  half-life: 2.9 h
[5]; male, CD-1, mouse, plasma, po, 10 mg/kg, AUC0‒t, po 10 mg/kg, CD-1 mice
  AUC: 16.8 µM·h
[5]; male, CD-1, mouse, plasma, po, 10 mg/kg, AUC0‒∞, po 10 mg/kg, CD-1 mice
  AUC: 16.8 µM·h
[5]; po 10 mg/kg, CD-1 mice
  CL (clearance): 33.3 mL/min/kg
  V (volume of distribution): 8.4 L/kg
[5]; po 10 mg/kg, CD-1 mice, 0.25 to 2 h
  Plasma level from 0.25 to 2 h: > 2 µM
[5]; po 10 mg/kg, CD-1 mice, plasma, 10 mg/kg
  Cmax: 3.28 µM
SARS-CoV-2 [6]; [12]
  EC50: 470 nM
SARS-CoV-2 [6]; [13]
  EC90: 710 nM
SARS-CoV-2 [7]
  EC50: 870 nM
[8]
  Substrate of major CYP enzymes: not a substrate
[9]
  Plasma stability t1/2 Human: >24 h
[10]; lung
  Concentration in lung within the first 4 h: ≥ 2.2 µM
[10]; plasma
  Concentration in plasma within the first 4 h: ≥ 2.2 µM

## CCC(CC)COC(=O)[C@H](C)N[P@](=O)(OC[C@H]1O[C@@](C#N)(c2ccc3c(N)ncnn23)[C@H](O)[C@@H]1O)Oc1ccccc1 [RDV, Remdesivir]
[1]
  microsomal CLint at 1 μmol/L: 1680 ± 130 µL/min/mg
[1]; with cofactor NADPH, 1 μmol/L compound, 0.5 mg/mL microsomal protein
  Microsomal stability MLMs t1/2: 48 ± 6 s
CYP 2C8, 2D6 and 3A4
  Substrate for CYP 2C8, 2D6 and 3A4: substrate
[2]; HLMs, with NADPH/Cobi, 60 min
  Remaining percentage of intact RDV at 60 min with NADPH/Cobi: 38.5%
[2]; HLMs, without NADPH, 60 min
  Remaining percentage of intact RDV at 60 min without NADPH: 26.1%
[2]
  microsomal CLint at 1 μmol/L: 1260 ± 68.6 µL/min/mg
[4]; CD-1, mouse, plasma (80% in buffer), pH 7.4
  half-life at 1 μmol/L: < 1 min
[4]; wild-type CD-1 mouse plasma
  Stability in CD-1 mouse plasma (in words): undetectable within seconds
P-glycoprotein (P-gp)
  Substrate of P-glycoprotein (P-gp): substrate
[11]
  Plasma half-life (t1/2): about 1 h
